Sampled rows, rich in hits. Any-hit rate of the full collection: about 1.9%.
HCV core dimer = blocks dimerization of HCV core protein | TR-FRET GST/Flag-core106 dimerization, 1536-well | inhibition, % at 5 µM | 300,000 tested, 0.33% active;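 active means inhibition above the mean of all tested compounds plus 3 SD, set per screening campaign, cut at about 45% in these data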
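System – GST-tagged and Flag-tagged HCV core protein residues 1-106 · Repeats – one well for each compound · Technique – TR-FRET 671 and 617 nm emission · Doses – one concentration, 5 µM, in 0.5% DMSO · Times – 4 h, 22.5 °C incubation · Also added – Eu donor and XL665 acceptor anti-tag antibodies · Measure – percent inhibition of core106 dimerization signal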
Rce1 inhib = yeast Ras-converting enzyme inhibition. 290,000 tested, 0.27% active. Q03530. yeast membranes, quenched prenylated peptide cleavage fluorescence. calls only;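 active means fall in fluorescence gain of 50% or more versus controls, with final raw signal at or below 3038400; inconclusive means same 50% fall but final raw signal above 3038400; inactive means fall in fluorescence gain under 50%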;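 further: plate controls were neutral control wells for no effect and wells lacking membranes for full effect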
Target sequence (Q03530 whole entry, looked up): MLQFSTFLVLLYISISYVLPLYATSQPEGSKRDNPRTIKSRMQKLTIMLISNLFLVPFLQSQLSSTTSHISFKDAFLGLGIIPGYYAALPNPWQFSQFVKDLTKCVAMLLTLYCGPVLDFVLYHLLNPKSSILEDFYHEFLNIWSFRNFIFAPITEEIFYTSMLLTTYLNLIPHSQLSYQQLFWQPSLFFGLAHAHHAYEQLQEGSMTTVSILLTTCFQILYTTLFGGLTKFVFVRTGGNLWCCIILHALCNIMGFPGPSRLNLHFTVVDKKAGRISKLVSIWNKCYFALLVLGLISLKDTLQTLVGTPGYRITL
Tb MetRS inh = Trypanosoma brucei MetRS inhibition; inhibition, % at 11.9 µM; AID 624268; purified T. brucei MetRS, ATP depletion, Kinase-Glo luminescence; 360,000 tested, 0.4% active;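 active means inhibition above a per-plate cutoff of the control wells' mean inhibition plus 3 SD, cut at about 5.5% in these data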;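 further: 0% = DMSO wells median and 100% = median of wells with control inhibitor compound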
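Dosing: 11.9 µM compound single dose, 0.9% DMSO; Assay system: purified T. brucei MetRS enzyme; Measured by: Kinase-Glo luciferase luminescence reporting remaining unconsumed ATP; Schedule: 15 min plus 2 h at 25 °C.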
NadD inh = inhibitors of Staphylococcus aureus NadD | purified NadD enzyme, colorimetric absorbance read-out | 360,000 tested, 0.78% active | inhibition, % at 20 µM | AID 602399; in the data active means inhibition above about 26%
Pemphigus Ab inh = human desmoglein-3 autoantibody binding inhibition; P32926; DSG3-coupled beads, scFv-anti-DSG3-GFP binding, flow cytometry; active compounds read low; binding (percent of control), % at 10 µM; 310,000 tested, 0.48% active; AID 588358;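 active means binding more than 3 SD below its plate's average and above zero; inconclusive means below that plate limit but binding exactly zero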;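 further: hits lower antibody fragment binding to DSG3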
An asterisk follows results filed as active; i = inactive; ? = inconclusive; . = not tested or not shown; + = active, no number.

SMILES | HCV core dimer | Rce1 inhib | Tb MetRS inh | NadD inh | Pemphigus Ab inh
O=c1c2cc(N3CCOCC3)ccc2[nH]c(=S)n1CCN1CCCC1 | 7 | i | 0 | 7 | 103
O=C(Nc1ccc(N2CCN(c3ccc(O)cc3)CC2)cc1)Oc1ccccc1 | 59* | i | 1 | 28 | 115
COc1ccc2ccccc2c1/C=N/NC(=O)c1nnn(-c2nonc2N)c1CN(C)C | -8 | i | 0 | 1 | 100
N#Cc1c(NC(=O)/C=C/C(=O)O)sc2c1CCN(Cc1ccccc1)C2 | 69* | i | 0 | 14 | 113
O=C1C=CC(=O)N1Cc1cccnc1 | . | . | 0 | 1 | 115
CCC(OC(=O)c1cccs1)C(=O)NCc1ccco1 (configuration not stated) | 0 | i | 0 | 3 | 95
COc1ccc(NC(=O)c2ccc(NC(=O)CN3CCN(c4ccccc4)CC3)cc2)cc1 | . | . | 0 | 2 | 5.2*
O=C(NCc1ccccc1Br)c1cccc2c1C(=O)c1ccc(N3CCC(Cc4ccccc4)CC3)cc1S2(=O)=O | . | . | 0 | 33* | 161
CCCCCC(=O)N1C[C@@H](O)[C@H](n2cc(-c3ccc(F)cc3)nn2)C[C@@H]1c1ccc(OC)cc1 | . | . | -1 | 3 | 79*
Cc1cccc(NC2=Nc3ccccc3N3C2=Nc2c(c(C)nn2-c2ccccc2)C3c2ccc(O)c(O)c2)c1 (configuration not stated) | 46* | i | 1 | 62* | 106
O=C(N/N=C/C1CC=CCC1)c1cc2ccccc2cc1O (configuration not stated) | 4 | i | 1 | 7 | 99
COc1ccc(CCn2c(C)cc(C(=O)COC(=O)c3cnccn3)c2C)cc1 | 13 | i | 0 | -1 | 108
CCN1/C(=C2/SC(=S)NC2=O)Sc2ccccc21 | -19 | . | -1 | -3 | 93
Cc1cc(C(C#N)c2ccc(Cl)cc2)c(Cl)cc1NC(=O)c1cc(I)cc(I)c1O (configuration not stated) | 18 | i | -2 | 52* | 93
CC(=O)Nc1cccc(NC(=O)/C=C/c2ccc(S(=O)(=O)N3CCOCC3)cc2)c1 | . | . | -1 | 0 | 98
CCN1C(=NCCCCO)N[C@@H](c2cccc(F)c2)C(C(=O)OC)=C1C | -8 | i | 0 | 10 | 103
O=C(NCCc1ccccc1)C1CCN(c2ncccn2)CC1 | -2 | i | 0 | -1 | 89*
CC(C)CN(C(=O)CN1CCCCCC1)c1c(N)n(CC(C)C)c(=O)[nH]c1=O | -8 | . | -1 | 7 | 96
COC(=O)CSc1nc(N2CCOCC2)c2c(c1C#N)CC(C)(C)OC2 | -12 | i | -1 | -6 | 99
CCC1CCCCN1S(=O)(=O)c1ccccc1 (configuration not stated) | -6 | i | -2 | -2 | 113
Cc1cc(Cl)ccc1OCC(=O)Nc1nc(-c2cccs2)cs1 | 8 | i | 0 | -2 | 102
O=C(C[C@H]1C[C@H](C(=O)N2CCOCC2)[C@@]2(CCC3CCCC3)c3[nH]c4cc(-c5ccco5)ccc4c3CCN2C1=O)NCc1cccc(C(F)(F)F)c1 | . | . | 0 | 23 | 118
Cc1ccc(C)c(NC(=O)C(OC(=O)c2ccc(CO)cc2)c2ccccc2)c1 (configuration not stated) | . | . | 0 | -6 | 103
COc1ccc(OC)c2cc3ccccc3cc12 | . | . | 0 | 7 | 90
CC(=O)c1ccc(NC(=O)COC(=O)Cn2cnc3ccccc32)cc1 | . | . | 0 | -2 | 100
COc1ccccc1/C=C/C1=NC(=C\C=C/c2ccccc2)/C(=O)O1 | 35 | i | 0 | 19 | 102
Clc1cc(Cl)c(Cl)cc1Cl | . | . | 0 | 0 | 100
O=C(CC1(O)C(=O)N(C/C=C/c2ccccc2)c2ccccc21)c1ccccn1 (configuration not stated) | 2 | + | 0 | -2 | 100
Cc1cccc(NC(=O)c2cc(S(=O)(=O)N3CCCCC3)c[nH]2)c1C | 3 | + | 0 | -4 | 99
Cc1ccc(C(C)C)c(OCC(=O)Nc2ccc(N3CCN(S(C)(=O)=O)CC3)cc2)c1 | -4 | . | 0 | -6 | 53*

Bioassay records: PubChem, several laboratories
